Most compounds without a hit are left out; they make up all but 0.77% or so of the library.
hIAP inh – human IAP inhibitors, primary screen, biochemical, luminescence, uHTS; Intestinal-type alkaline phosphatase (Homo sapiens), P09923; purified IAP, CDP-Star luminescence, 30 min; inhibition, % at 10 µM; 330,000 tested, 0.12% active; AID 2544, 2010;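 active = inhibition reaching a set limit with compound at 10 µM in the primary screen, cut at about 35% in these data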
Target sequence (P09923 whole entry, looked up): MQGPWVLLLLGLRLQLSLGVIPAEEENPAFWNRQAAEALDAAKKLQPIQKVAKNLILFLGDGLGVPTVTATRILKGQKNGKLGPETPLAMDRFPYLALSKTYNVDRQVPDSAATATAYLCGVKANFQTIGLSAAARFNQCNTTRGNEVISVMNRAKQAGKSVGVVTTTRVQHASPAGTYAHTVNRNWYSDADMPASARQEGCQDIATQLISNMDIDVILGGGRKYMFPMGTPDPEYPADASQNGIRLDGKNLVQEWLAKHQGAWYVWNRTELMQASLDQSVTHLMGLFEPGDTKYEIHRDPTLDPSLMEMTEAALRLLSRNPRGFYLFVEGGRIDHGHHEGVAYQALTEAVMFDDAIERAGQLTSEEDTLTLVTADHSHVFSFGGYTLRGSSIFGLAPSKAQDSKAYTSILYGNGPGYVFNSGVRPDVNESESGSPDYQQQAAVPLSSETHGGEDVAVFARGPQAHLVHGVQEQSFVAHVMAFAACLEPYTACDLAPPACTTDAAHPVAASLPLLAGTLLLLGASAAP
bIAP inhibitor – bovine intestinal alkaline phosphatase inhibitors, primary screen, selectivity assay for TNAP inhibitor project, biochemical, bovine IAP, CDP-star luminescence | alkaline phosphatase, intestinal [Bos taurus] | purified bovine IAP, 30 min | inhibition, % at 20 µM | 190,000 tested, under 10 active | AID 1019, 2008;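 active = over 50% inhibition of intestinal alkaline phosphatase at 20 µM in the single-dose screen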
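System: Purified bovine intestinal alkaline phosphatase (IAP) enzyme | Input: IAP diluted 1/65,000,000 in the well | Also added: CDP-star chemiluminescent phosphatase substrate, 30 µM final | Dosing: 20 µM single dose | Times: Enzyme reaction for 30 min at room temperature | Detection: Luminescence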
mIAP inh – inhibitors of mouse IAP, primary screen, biochemical, luminescence, uHTS; AID 2806, 2010; inhibition, % at 10 µM; 330,000 tested, 0.2% active; purified mouse IAP, CDP-Star luminescence, 30 min;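 active = inhibition of at least 40% at 10 µM in the primary screen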
hIAP activ – human IAP activators, primary screen, biochemical, luminescence, uHTS; Intestinal-type alkaline phosphatase (Homo sapiens), P09923; purified human IAP, CDP-Star luminescence, 30 min; stronger effect = higher value; 1 = vehicle-only enzyme, 0 = enzyme-free background; activation factor at 10 µM; 330,000 tested, 0.16% active; AID 2524, 2010;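 active = activation factor of the enzyme at least 2-fold when tested at 20 µM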
bIAP activator – bovine intestinal alkaline phosphatase activators, primary screen, biochemical, bovine IAP, CDP-star luminescence; alkaline phosphatase, intestinal [Bos taurus]; purified bovine IAP, 30 min; stronger effect = higher value; fold of DMSO-control signal, blank-subtracted; activation factor at 20 µM; 200,000 tested, 0.17% active;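 active = activation factor of 2 or more at 20 µM, a signal rise over negative controls twice the positive control's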
mIAP act – activators of mouse IAP, primary screen, biochemical, luminescence, uHTS; 330,000 tested, 0.24% active; activation factor at 10 µM; intestinal alkaline phosphatase [Mus musculus]; muIAP, CDP-Star luminescence, 30 min; stronger effect = higher value; 1 = vehicle-only enzyme signal, 0 = enzyme-free wells;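 active = activation factor of at least 2 at 20 µM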
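System: mouse IAP enzyme. Reagent: CDP-Star chemiluminescent phosphatase substrate. Benchmarks: DMSO wells, no-enzyme wells. Times: 30 min enzyme-substrate-compound incubation at room temperature. Detection: luminescence from enzymatic CDP-Star hydrolysis. Doses: test compounds delivered from DMSO solution.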
hIAP act conf – human IAP activators, confirmation, biochemical, luminescence, single concentration, uHTS hits. shares compounds with hIAP activ. purified IAP, CDP-Star luminescence, 30 min; stronger effect = lower value. activation (%Activity, negative = activation), % at 8.3 µM. 880 tested, 10% active;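 active = at least twofold enzyme activation in any of six single-dose repeats, which the averaged readout prints as negative percent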
Of the large screens only hits and unclear results are named; the others gave an inactive call (follow-up assays come after a bar, where shown).

CCCCCCc1c(C)nc(-n2[nH]c(C)c(CCO)c2=O)[nH]c1=O	hIAP activ 2.3 | hIAP act conf inactive
CCCn1cc(CN2CCc3ccc(NC(=O)C4CCCO4)cc3C2)c(C)n1 (stereo unspecified)	none (no result: bIAP inhibitor, bIAP activator)
COc1cccc(/C=N/NC(=O)c2cc(-c3ccccn3)nc3ccccc23)c1O	hIAP activ 2.1 (no result: bIAP inhibitor, bIAP activator) | hIAP act conf inactive
CCn1c(SCC(=O)NC2CC2)nnc1-c1cccc(OC)c1	none (no result: bIAP inhibitor, bIAP activator)
O=c1ccc2cc(O)c(O)cc2o1	hIAP inh 40 | hIAP act conf inactive
Cc1ccc(NC(=O)CCC(=O)c2ccc(F)cc2)cc1Cl	none
CN(Cc1ccccc1)C(=O)c1[nH]cnc1C(=O)Nc1nccs1	hIAP activ 2.5 (no result: bIAP inhibitor, bIAP activator) | hIAP act conf -141
S=C(NCC1CCCO1)Nc1ccc(Cl)c(Cl)c1 (stereo unspecified)	none
O=C1/C(=C\c2cccc(O)c2)SC(=S)N1Cc1ccccc1	none (no result: bIAP inhibitor, bIAP activator)
Cc1cccc(C)c1NC(=O)NC1CC2CCC(C1)N2Cc1cccs1 (stereo unspecified)	none
O=C1Nc2ccc(Br)cc2C12NNc1ccccc1O2 (stereo unspecified)	hIAP activ 5 (no result: bIAP inhibitor) | hIAP act conf inactive
COc1cc(NC(=O)c2n[nH]c(=O)c3ccccc23)cc(OC)c1	none (no result: bIAP inhibitor, bIAP activator)
CC(=O)OCCN(CCCn1c(-c2ccncc2)nc2ccccc21)c1nc(CN2CCCCC2)cs1	none (no result: bIAP inhibitor, bIAP activator)
O=C1C2CC=CCC2C(=O)N1c1n[nH]c(-c2ccccc2)n1 (stereo unspecified)	hIAP inh 92 (no result: bIAP inhibitor) | hIAP act conf inactive
Cc1cccc(OCC(=O)Nc2cccc(O)c2)c1	hIAP activ 2.17 | hIAP act conf inactive
O=C1CC(c2ccccc2F)c2cc3c(cc2N1)CCC3 (stereo unspecified)	hIAP activ 3.2 | hIAP act conf inactive
Cc1ccc(OCCNS(=O)(=O)c2ccc(N3CCCC3=O)cc2)cc1	hIAP inh 36 | hIAP act conf inactive
CN1CCc2c1nc1ccccc1c2N (tested in a mixture with another compound)	hIAP inh 38.5 (no result: bIAP inhibitor, bIAP activator) | hIAP act conf inactive
COc1ccc(N2C(=O)N3[C@H](c4cccc(C)c4)[C@@H]4C(=O)N(Cc5ccccc5)C(=O)[C@@H]4[C@]3(Cc3ccccc3)C2=O)cc1	none (no result: bIAP inhibitor, bIAP activator)
Nc1ccc(S(=O)(=O)N2CCc3ccccc32)cc1	hIAP inh 38 (no result: bIAP inhibitor, bIAP activator) | hIAP act conf inactive
CCc1ccc(-c2cc(C(=O)N/N=C/c3ccccn3)[nH]n2)cc1	none
CCN(CC)S(=O)(=O)c1ccc2c(c1)c(=O)c(C(=O)NCCc1ccc(OC)c(OC)c1)cn2C	none (no result: bIAP inhibitor, bIAP activator)
CCOC(=O)c1cccnc1SCC(=O)N(C)c1ccccc1	hIAP inh 38.9 | hIAP act conf inactive
FC(F)Sc1nc2ccccc2[nH]1	none (no result: bIAP inhibitor, bIAP activator)
CCCCCCSc1cccc(-c2nc3ccc(Cl)cn3c2NCc2ccccc2)c1	none (no result: bIAP inhibitor, bIAP activator)
COc1ccc(C(=O)Nc2cccc3c2C(=O)NC3=O)cc1S(=O)(=O)N1CCOCC1	hIAP inh 36 | hIAP act conf -85
COc1ccc(CNC(=O)NCc2ccc(OC)c(OC)c2)cc1OC	none
COc1ccc(CNS(=O)(=O)c2cccc(S(=O)(=O)N3CCOCC3)c2)cc1	hIAP inh 36 | hIAP act conf inactive
O=C(C(=O)N1CCN(c2ccccc2)CC1)c1cn(CC(=O)N2CCCCCC2)c2ccccc12	none (no result: bIAP inhibitor, bIAP activator)
O=C(NNC(=O)c1ccccc1O)c1cc2ccccc2o1	hIAP activ 2.37 (no result: bIAP inhibitor, bIAP activator) | hIAP act conf inactive
O=C(N/N=C\c1ccc([N+](=O)[O-])o1)c1cncc(Br)c1	none (no result: bIAP inhibitor, bIAP activator)
Cc1cc([N+](=O)[O-])nn1CC(=O)NNC(=S)Nc1ccc(F)cc1	hIAP activ 2.1 | hIAP act conf inactive
O=C(c1ccco1)N(Cc1ccc(Cl)cc1)Cc1ccco1	hIAP inh 38 (no result: bIAP inhibitor, bIAP activator) | hIAP act conf inactive
Cc1ccc(C2CC2C(=O)NNC(=S)Nc2ccc(Cl)cc2)cc1 (stereo unspecified)	hIAP activ 2.4 | hIAP act conf inactive
C=CCN(Cc1nc(-c2ccccc2)no1)C(=O)c1ccc2c(c1)OCO2	none (no result: bIAP inhibitor, bIAP activator)
O=C(CSc1ccccc1)NCC1(N2CCCCC2)CCCCC1	none (no result: bIAP inhibitor, bIAP activator)
CC1(C)CC(=O)C=C(c2cccc(Br)c2)C1	none (no result: bIAP inhibitor, bIAP activator)
COc1cc([N+](=O)[O-])ccc1NC(=O)NCC1CCN(Cc2ccc(Cl)cc2)CC1	none (no result: bIAP inhibitor, bIAP activator)
CCN(CC(=O)NC(c1ccccc1)c1ccccc1)Cc1nc2ccccc2c(=O)[nH]1	hIAP activ 2.1, bIAP activator 2.4 | hIAP act conf inactive
COc1ccc(C(C(=O)NC2CCCC2)N(Cc2cccnc2)C(=O)Cc2cccs2)cc1OC (stereo unspecified)	none (no result: bIAP inhibitor, bIAP activator)
Cc1ccc(NS(=O)(=O)c2ccc(NC(=O)C3CC3)cc2)c(C)c1	hIAP inh 36.0 (no result: bIAP inhibitor, bIAP activator) | hIAP act conf inactive
COc1ccc(CNC(=O)CN2CCN(c3ccccc3O)CC2)cc1OC	none (no result: bIAP inhibitor, bIAP activator)
NC(=O)c1ccc(NC(=O)CSc2nnc(-c3ccc4c(c3)OCO4)o2)cc1	none (no result: bIAP inhibitor, bIAP activator)
CS(=O)(=O)N1CCN(C(=O)c2cc(-c3ccncc3)nc3ccc(Cl)cc23)CC1	hIAP activ 2.5 | hIAP act conf inactive
O=c1/c(=C\c2ccc(O)cc2)sc2n1C(c1ccccc1)C(c1ccccc1)=NN=2 (stereo unspecified)	hIAP inh 37 | hIAP act conf inactive
CN(c1cccc(NC(=O)CN(c2ccc(Cl)c(Cl)c2)S(=O)(=O)c2ccccc2)c1)S(C)(=O)=O	none
CCOC(=O)c1c(C)[nH]c(C(=O)OCC(=O)Nc2sccc2C(N)=O)c1C	none (no result: bIAP inhibitor, bIAP activator)
CC1Cc2cc(S(=O)(=O)N3CCC(C(=O)N4CCN(c5ccccc5F)CC4)CC3)ccc2N1C(=O)C1CC1 (stereo unspecified)	none (no result: bIAP inhibitor, bIAP activator)
CC(NC(=S)NC1CCCCC1)c1ccccc1 (stereo unspecified)	none (no result: bIAP inhibitor, bIAP activator)
O=C1C2C3C=CC(C3)C2C(=O)N1c1n[nH]c(-c2cccnc2)n1 (stereo unspecified)	hIAP inh 66 | hIAP act conf -82
COC(=O)c1ccc(N/C(C)=C/C(=O)c2ccc(C)o2)cc1	hIAP inh 36 | hIAP act conf inactive
O=C(NNC1=NCCC1)c1ccc(Br)cc1	hIAP activ 2.6 | hIAP act conf inactive

Assay outcomes as filed in PubChem BioAssay.
